Laboratory results taken from article PMC8268672 (Bioorganic Chemistry, 2021).
Values after ≈ are worked out from the molar mass of the structure shown. Like-named read-outs stand apart in the source and are kept apart here.

Columns and labels:
[1] = tested on: Bacillus cereus (NCIM-2458); assay: Agar disk diffusion, inhibition zone; format: cell-based; details: 100 µg/8 mm disc, triplicate, mean ± SD
S. aureus DNA gyrase = S. aureus DNA gyrase (Staphylococcus aureus, UniProt P0A0K8+P20831); assay: DNA Gyrase inhibition assay; format: biochemical
Sequence of S. aureus DNA gyrase (P20831 whole entry): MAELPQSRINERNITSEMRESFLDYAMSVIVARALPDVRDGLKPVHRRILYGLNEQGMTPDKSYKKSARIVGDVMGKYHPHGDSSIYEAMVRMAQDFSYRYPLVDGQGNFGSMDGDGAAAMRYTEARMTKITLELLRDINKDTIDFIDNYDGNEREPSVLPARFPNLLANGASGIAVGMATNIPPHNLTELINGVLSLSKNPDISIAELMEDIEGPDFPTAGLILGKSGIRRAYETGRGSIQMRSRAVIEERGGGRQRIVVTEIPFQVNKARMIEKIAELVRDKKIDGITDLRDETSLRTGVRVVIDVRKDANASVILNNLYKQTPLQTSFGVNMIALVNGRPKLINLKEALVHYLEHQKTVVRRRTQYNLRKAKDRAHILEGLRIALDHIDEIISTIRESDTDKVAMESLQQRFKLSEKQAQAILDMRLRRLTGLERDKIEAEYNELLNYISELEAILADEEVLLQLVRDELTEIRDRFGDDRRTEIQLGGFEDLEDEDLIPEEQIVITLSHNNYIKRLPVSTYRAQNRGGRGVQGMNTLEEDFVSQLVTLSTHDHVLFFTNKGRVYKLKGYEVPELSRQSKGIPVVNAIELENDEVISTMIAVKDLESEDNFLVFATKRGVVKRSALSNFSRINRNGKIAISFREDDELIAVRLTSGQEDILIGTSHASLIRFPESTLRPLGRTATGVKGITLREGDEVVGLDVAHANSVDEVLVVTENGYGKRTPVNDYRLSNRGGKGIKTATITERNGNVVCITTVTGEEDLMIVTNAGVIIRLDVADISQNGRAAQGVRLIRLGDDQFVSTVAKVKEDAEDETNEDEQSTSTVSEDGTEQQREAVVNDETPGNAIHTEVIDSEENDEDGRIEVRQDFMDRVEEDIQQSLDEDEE
Sequence of S. aureus DNA gyrase (P0A0K8 whole entry): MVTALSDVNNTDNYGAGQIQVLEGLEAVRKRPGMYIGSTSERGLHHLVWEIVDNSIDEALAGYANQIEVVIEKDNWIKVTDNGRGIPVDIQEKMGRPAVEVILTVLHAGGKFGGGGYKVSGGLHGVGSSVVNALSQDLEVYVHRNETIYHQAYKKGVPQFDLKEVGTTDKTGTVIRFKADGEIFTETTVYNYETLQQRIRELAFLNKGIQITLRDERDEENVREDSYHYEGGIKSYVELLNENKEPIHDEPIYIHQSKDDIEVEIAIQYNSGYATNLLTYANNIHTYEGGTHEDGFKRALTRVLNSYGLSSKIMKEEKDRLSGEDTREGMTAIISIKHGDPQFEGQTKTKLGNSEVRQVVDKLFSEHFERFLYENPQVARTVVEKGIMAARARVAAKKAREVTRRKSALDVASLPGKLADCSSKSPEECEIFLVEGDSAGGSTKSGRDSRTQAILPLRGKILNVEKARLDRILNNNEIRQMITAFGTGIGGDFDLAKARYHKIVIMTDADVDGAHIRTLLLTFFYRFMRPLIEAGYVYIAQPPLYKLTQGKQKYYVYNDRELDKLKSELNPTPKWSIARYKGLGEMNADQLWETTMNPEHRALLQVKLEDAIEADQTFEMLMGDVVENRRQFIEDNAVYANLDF

[2] = tested on: Aspergillus niger (NCIM 2191); assay: MIC, broth microdilution; format: cell-based; details: NCIM2191, read-out: Minimum inhibitory concentration (MIC), AN
Summary of the method: (§1)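 Antifungal MICs by CLSI broth microdilution in Sabouraud liquid medium. Test compounds and standard drugs are serially diluted two-fold from 512 to 0.25. The fungal broth culture is grown 24 h at 35 °C to a 0.5 McFarland turbidity, then adjusted with sterile solution to the final inoculum.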

[3] = tested on: Cryptococcus neoformans (ATCC 9011); assay: Agar disk diffusion, inhibition zone; format: cell-based; details: 100 µg/8 mm disc, triplicate, mean ± SD
[4] = tested on: Pseudomonas aeruginosa (MCCB 0035); assay: Agar disk diffusion, inhibition zone; format: cell-based; details: 100 µg/8 mm disc, triplicate, mean ± SD
[5] = tested on: Klebsiella aerogenes (NCIM-2098); assay: MIC, broth microdilution; format: cell-based; details: NCIM2098, read-out: Minimum inhibitory concentration (MIC), KA
Summary of the method: (§2)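 Antibacterial MICs by CLSI broth microdilution in Mueller-Hinton broth. Test compounds and standard drugs are serially diluted two-fold from 512 to 0.25. The bacterial broth culture is grown 2-6 h to a 0.5 McFarland turbidity, then adjusted with sterile solution to the final inoculum.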

[6] = tested on: Cryptococcus neoformans (ATCC 9011); assay: MIC, broth microdilution; format: cell-based; details: ATCC9011, read-out: Minimum inhibitory concentration (MIC), CN
Summary of the method: as §1

[7] = tested on: Staphylococcus aureus (ATCC 29213); assay: MIC, broth microdilution; format: cell-based; details: ATCC29213, read-out: Minimum inhibitory concentration (MIC), SA
Summary of the method: as §2

[8] = tested on: Klebsiella aerogenes (NCIM-2098); assay: Agar disk diffusion, inhibition zone; format: cell-based; details: 100 µg/8 mm disc, triplicate, mean ± SD
[9] = tested on: Bacillus cereus (NCIM-2458); assay: MIC, broth microdilution; format: cell-based; details: NCIM2458, read-out: Minimum inhibitory concentration (MIC), BC
Summary of the method: (§3)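 Broth microdilution per CLSI in Mueller-Hinton broth, using two-fold serial dilutions of test compound and reference drugs from 512 to 0.25. Bacterial broth cultures were grown 2-6 h to 0.5 McFarland turbidity, then diluted with sterile solution to the final inoculum. MIC is reported in µg/mL.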

[10] = tested on: Candida albicans (NCIM 2087); assay: MIC, broth microdilution; format: cell-based; details: NCIM2087, read-out: Minimum inhibitory concentration (MIC), CA
Summary of the method: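 CLSI broth microdilution in Sabouraud liquid medium, with test compound two-fold serially diluted from 512 to 0.25. Fungal broth culture grown 24 h at 35 °C to 0.5 McFarland turbidity, then adjusted with sterile solution to a final […] inoculum. MIC expressed in µg/mL.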

[11] = tested on: Aspergillus fumigatus (NCIM 2081); assay: Agar disk diffusion, inhibition zone; format: cell-based; details: 100 µg/8 mm disc, triplicate, mean ± SD
[12] = tested on: Salmonella typhimurium (NCIM-2501); assay: Agar disk diffusion, inhibition zone; format: cell-based; details: 100 µg/8 mm disc, triplicate, mean ± SD
[13] = tested on: Aspergillus fumigatus (NCIM 2081); assay: MIC, broth microdilution; format: cell-based; details: NCIM2081, read-out: Minimum inhibitory concentration (MIC), AF
Summary of the method: as §1

[14] = tested on: Streptococcus pneumonia (ATCC 49619); assay: Agar disk diffusion, inhibition zone; format: cell-based; details: 100 µg/8 mm disc, triplicate, mean ± SD
[15] = tested on: Staphylococcus aureus (ATCC 29213); assay: Agar disk diffusion, inhibition zone; format: cell-based; details: 100 µg/8 mm disc, triplicate, mean ± SD
Summary of the method: (§4)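 Agar disk diffusion on Mueller-Hinton agar plates seeded with a standard bacterial suspension. Test compound stock in DMSO, diluted with distilled water; 8 mm sterile filter-paper discs soaked in the solution. Ampicillin was the reference. Plates incubated at 35 °C for 24 h, in triplicate. Read-out is the average inhibition-zone diameter (mm) around each disc.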

[16] = tested on: Lactobacillus casei (NCIM-2651); assay: Agar disk diffusion, inhibition zone; format: cell-based; details: 100 µg/8 mm disc, triplicate, mean ± SD
[17] = tested on: Aspergillus niger (NCIM 2191); assay: Agar disk diffusion, inhibition zone; format: cell-based; details: 100 µg/8 mm disc, triplicate, mean ± SD
Summary of the method: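 For the fungal strain, discs soaked in test compound solution (DMSO stock diluted with distilled water) sat on seeded Mueller-Hinton agar. Clotrimazole was the reference. Incubation ran 48 h at 35 °C, in triplicate. Zone of growth inhibition recorded in mm as the mean diameter around each disc.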

[18] = tested on: Escherichia coli (ATCC 8739); assay: Agar disk diffusion, inhibition zone; format: cell-based; details: 100 µg/8 mm disc, triplicate, mean ± SD
Summary of the method: as §4

[19] = tested on: Pseudomonas aeruginosa (MCCB 0035); assay: MIC, broth microdilution; format: cell-based; details: read-out: Minimum inhibitory concentration (MIC), PA
Summary of the method: as §3

[20] = tested on: Escherichia coli (ATCC 8739); assay: MIC, broth microdilution; format: cell-based; details: ATCC8739, read-out: Minimum inhibitory concentration (MIC), EC
Summary of the method: as §3

[21] = tested on: Candida albicans (NCIM 2087); assay: Agar disk diffusion, inhibition zone; format: cell-based; details: 100 µg/8 mm disc, triplicate, mean ± SD
[22] = tested on: Human embryonic lung (HEL) cells; details: HEL cell cultures; microscopically detectable alteration of normal cell morphology
Vaccinia virus = assay: microbe, parasite or virus in culture; format: cell-based; details: Orthopoxvirus vaccinia, HEL, read-out: Antiviral EC50, Vaccinia virus
Para-influenza-3 virus = assay: CPE reduction assay in Vero cells; format: cell-based, Parainfluenza-3 virus; details: Vero, read-out: Antiviral EC50, Para-influenza-3 virus
Influenza B B/Ned/537/05 = assay: CPE reduction assay in MDCK cells; format: cell-based; details: Influenza B virus, read-out: Antiviral EC50, Influenza B B/Ned/537/05, MTS
[23] = tested on: Influenza A/H1N1 A/Ned/378/05; assay: CPE reduction assay in MDCK cells; format: cell-based; details: Influenza A virus
Vero cells = details: Vero cell cultures; microscopically detectable alteration of normal cell morphology
Coxsackie virus B4 = assay: CPE reduction assay in Vero cells; format: cell-based; details: Enterovirus B, read-out: Antiviral EC50, Coxsackie virus B4
[24] = tested on: Madin Darby canine kidney (MDCK) cells; details: dog
Reovirus-1 = assay: CPE reduction assay in Vero cells; format: cell-based; details: read-out: Antiviral EC50, Reovirus-1
Punta Toro virus = assay: CPE reduction assay in Vero cells; format: cell-based; details: read-out: Antiviral EC50, Punta Toro virus
Human Coronavirus (229E) = assay: CPE reduction assay in HEL cells; format: cell-based; details: read-out: Antiviral EC50, Human Coronavirus (229E)
Adeno virus-2 = assay: CPE reduction assay in HEL cells; format: cell-based; details: read-out: Antiviral EC50, Adeno virus-2
Yellow Fever virus = assay: microbe, parasite or virus in culture; format: cell-based; details: Yellow fever virus, Vero, read-out: Antiviral EC50, Yellow Fever virus
Sindbis virus = assay: CPE reduction assay in Vero cells; format: cell-based; details: read-out: Antiviral EC50, Sindbis virus
MT4 cells = details: MT4 cell cultures; colorimetric MTT cell viability assay
[25] = tested on: Influenza A/H3N2 A/HK/7/87; assay: CPE reduction assay in MDCK cells; format: cell-based; details: Influenza A virus
[26] = read-out: Antiviral EC50, Influenza A/H1N1 A/Ned/378/05, MTS
[27] = read-out: Antiviral EC50, Influenza A/H1N1 A/Ned/378/05, visual CPE score
[28] = read-out: Antiviral EC50, Influenza A/H3N2 A/HK/7/87, MTS
[29] = read-out: Antiviral EC50, Influenza A/H3N2 A/HK/7/87, visual CPE score

Structure (SMILES)	Diameter of growth inhibition zone, BC [1] [mm]	MIC [2] [µg/mL]	Diameter of growth inhibition zone, CN [3] [mm]	Diameter of growth inhibition zone, PA [4] [mm]	MIC [5] [µg/mL]	MIC [6] [µg/mL]	MIC [7] [µg/mL]	Diameter of growth inhibition zone, KA [8] [mm]	MIC [9] [µg/mL]	MIC [10] [µg/mL]	Diameter of growth inhibition zone, AF [11] [mm]	Diameter of growth inhibition zone, ST [12] [mm]	MIC [13] [µg/mL]	Diameter of growth inhibition zone, SP [14] [mm]	Diameter of growth inhibition zone, SA [15] [mm]	Diameter of growth inhibition zone, LC [16] [mm]	Diameter of growth inhibition zone, AN [17] [mm]	Diameter of growth inhibition zone, EC [18] [mm]	MIC [19] [µg/mL]	MIC [20] [µg/mL]	other results
Cc1ccc(S(=O)(=O)N2C(=O)CSC2c2ccc(F)cc2)cc1 (stereo not shown) [5j, 2-(4-Fluorophenyl)-3-[(4-methylphenyl)sulfonyl]-1,3-thiazolidin-4-one]	18 ± 0.5	8 (≈ 22.8 µM)	13 ± 1.5	25 ± 1.5	16 (≈ 45.5 µM)	4 (≈ 11.4 µM)	4 (≈ 11.4 µM)	14 ± 0.94	8 (≈ 22.8 µM)	4 (≈ 11.4 µM)	19 ± 1.2	18 ± 0.3	4 (≈ 11.4 µM)	10 ± 0.6	23 ± 1.1	19 ± 0.5	19 ± 0.6	25.9 ± 0.32	2 (≈ 5.69 µM)	2 (≈ 5.69 µM)	IC50 (S. aureus DNA gyrase): 4.26 µM; Diameter of growth inhibition zone, CA [21]: 21 ± 0.9 mm
Cc1ccc(S(=O)(=O)N2C(=O)CSC2c2cccc([N+](=O)[O-])c2)cc1 (stereo not shown) [5p, 3-[(4-Methylphenyl)sulfonyl]-2-(3-nitrophenyl)-1,3-thiazolidin-4-one]	10 ± 0.4	8 (≈ 21.1 µM)	19 ± 1.0	14 ± 1.1	16 (≈ 42.3 µM)	2 (≈ 5.28 µM)	32 (≈ 84.6 µM)	14 ± 0.75	64 (≈ 169 µM)	4 (≈ 10.6 µM)	20 ± 1.1	12 ± 0.1	8 (≈ 21.1 µM)	08 ± 0.87	16 ± 0.9	12 ± 1.56	20 ± 0.9	16 ± 0.69	64 (≈ 169 µM)	32 (≈ 84.6 µM)	Minimum cytotoxic conc. [22]: >100 µM; EC50 (Vaccinia virus): > 100 µM; EC50 (Para-influenza-3 virus): > 100 µM; EC50 (Influenza B B/Ned/537/05): > 100 µM; EC50 [23, 26]: > 100 µM; EC50 [23, 27]: > 100 µM; Minimum cytotoxic conc. (Vero cells): >100 µM; EC50 (Coxsackie virus B4): > 100 µM; Cytotoxicity, Minimum cytotoxic conc. [24]: >100 µM; EC50 (Reovirus-1): > 100 µM; EC50 (Punta Toro virus): > 100 µM; EC50 (Human Coronavirus (229E)): > 100 µM; EC50 (Adeno virus-2): > 100 µM; EC50 (Yellow Fever virus): > 100 µM; EC50 (Sindbis virus): > 100 µM; Minimum cytotoxic conc. (MT4 cells): >125 µM; Diameter of growth inhibition zone, CA [21]: 22 ± 1.2 mm; EC50 [25, 28]: > 100 µM; EC50 [25, 29]: > 100 µM
Cc1ccc(S(=O)(=O)N2C(=O)CSC2c2ccc([N+](=O)[O-])cc2)cc1 (stereo not shown) [5q, 3-[(4-Methylphenyl)sulfonyl]-2-(4-nitrophenyl)-1,3-thiazolidin-4-one]	12 ± 0.6	4 (≈ 10.6 µM)	19 ± 1.3	18 ± 1.2	32 (≈ 84.6 µM)	2 (≈ 5.28 µM)	32 (≈ 84.6 µM)	12 ± 0.4	32 (≈ 84.6 µM)	4 (≈ 10.6 µM)	21 ± 0.63	10 ± 1.1	4 (≈ 10.6 µM)	10 ± 0.45	18 ± 1.2	14 ± 0.4	22 ± 0.46	17 ± 1.2	32 (≈ 84.6 µM)	16 (≈ 42.3 µM)	Minimum cytotoxic conc. [22]: >100 µM; EC50 (Vaccinia virus): > 100 µM; EC50 (Para-influenza-3 virus): > 100 µM; EC50 (Influenza B B/Ned/537/05): > 100 µM; EC50 [23, 26]: > 100 µM; EC50 [23, 27]: > 100 µM; Minimum cytotoxic conc. (Vero cells): >100 µM; EC50 (Coxsackie virus B4): > 100 µM; Cytotoxicity, Minimum cytotoxic conc. [24]: >100 µM; EC50 (Reovirus-1): > 100 µM; EC50 (Punta Toro virus): > 100 µM; EC50 (Human Coronavirus (229E)): > 100 µM; EC50 (Adeno virus-2): > 100 µM; EC50 (Yellow Fever virus): > 100 µM; EC50 (Sindbis virus): > 100 µM; Minimum cytotoxic conc. (MT4 cells): >125 µM; Diameter of growth inhibition zone, CA [21]: 23 ± 1.2 mm; EC50 [25, 28]: > 100 µM; EC50 [25, 29]: > 100 µM
